Screening data from PubChem BioAssay.
Sampled rows, rich in hits. Any-hit rate of the full collection: about 4%.
Ecoli rRNA inh = inhibitors of bacterial rRNA selective over humanized ribosomes; 350,000 compounds, 1.6% hits; AID 720706; E. coli WT GFP vs humanized-ribosome RFP mutants, fluorescence, 24 h; stronger effect = lower value; DMSO median 0, no signal -100; GFP signal change (wild-type ribosome), % (test concentration not listed);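 active means significant combined selectivity score with lowered wild-type GFP, culture density cut under 30%, mutant RFP and density less affected; inactive means any of these conditions unmet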
FN deposition inh = fibronectin deposition inhibition; AH1F fibroblasts, Alexa488-fibronectin deposition fluorescence, overnight; inhibition, % at 12.6 µM; 350,000 compounds, 0.086% hits; AID 743247;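 active means mean inhibition across replicates of 30% or more, regardless of how many single replicates reach that level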;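 further: positive control wells lacked labelled fibronectin entirely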
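Material: AH1F fibroblasts assembling fluorescent fibronectin matrix; amount: 10000 AH1F cells/well; medium: DMEM, 2% serum; reagent: Alexa488-fibronectin, 24 nM final in well; dosing: single compound dose, delivered by pin transfer; incubation: 1 h adhesion, overnight exposure; detection: fluorescence after three HBSS washes, excitation 485 nm, emission 525 nm; measure: fibronectin deposition inhibition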
SIRT5 inh = sirtuin-5 (human) deacylase inhibition | AID 652115 | inhibition, % at 15 µM | Q9NXA8 | 330,000 compounds, 1.1% hits | Purified SirT5, succinyl-peptide AMC, trypsin-coupled fluorescence; in the data active means inhibition above about 15%
C2C12 statin = suppression of simvastatin myotoxicity. 330,000 compounds, 0.78% hits. rescue of ATP level, % at 7.49 µM. C2C12 myotubes + simvastatin, ATP luminescence, 48 h; scaled: DMSO 0, geranylgeraniol control 100. AID 602340;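 active means mean ATP rescue above about 67%, or every replicate alone reaching that limit, limit read from the data, passing the limit was not always enough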;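 further: myotubes were challenged with 10 µM simvastatin during compound exposure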
E-selectin induc = E-selectin induction on HUVECs. HUVEC E-selectin immunofluorescence imaging; normalized: neutral wells 0, TNF-alpha wells 100. activation, % at 7.58 µM. P16581. 260,000 compounds, 0.37% hits;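 active means mean E-selectin-positive cell signal at least 10% of the positive control, reached in at least 60% of replicates, without over 20% cell loss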
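System: HUVEC / Compound: single concentration / Signal: immunofluorescence imaging / Read-out: percent E-selectin-positive cells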
FGF22 binding = shifts melting point of recombinant human FGF22; Q9HCT0; AID 651658; recombinant FGF22 thermal shift, SYPRO orange fluorescence; percent of sucrose octasulfate shift, DMSO zero; activity (Tm shift, normalised), % at 9.99 µM; 340,000 compounds, 1.5% hits;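 active means mean Tm shift, scaled 0 neutral to 100 positive control, at about 1.3% or above, every replicate too, limit read from the data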
Target sequence (Q9HCT0 whole entry, looked up): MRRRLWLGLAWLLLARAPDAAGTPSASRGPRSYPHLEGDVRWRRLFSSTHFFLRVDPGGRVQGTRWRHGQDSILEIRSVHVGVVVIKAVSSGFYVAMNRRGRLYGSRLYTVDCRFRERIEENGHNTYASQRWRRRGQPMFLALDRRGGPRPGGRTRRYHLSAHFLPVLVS
* hit, by the source's call; / = not tested or not shown.

SMILES	Ecoli rRNA inh	FN deposition inh	SIRT5 inh	C2C12 statin	E-selectin induc	FGF22 binding
COc1ccc(C2c3cc(OC)c(OC)cc3CC3C(=O)OCC32)cc1OC (stereo not given)	8	/	/	96*	1	0
Cc1cccc(NC(=O)c2nc[nH]c2C(=O)N(C)CCO)c1	-40*	3	-3	/	/	0
O=C(C[C@@H]1CC[C@H]2[C@@H](COC[C@@H](O)CN2CCc2ccccc2)O1)N1CCC(Cc2ccccc2)CC1	-49	-3	6	41	0	-1
COc1ccc(C[C@H]2CCn3cc(nn3)COC[C@@H](C(C)C)NC2=O)cc1	1	-2	4	/	0	0
CC(C)[C@H](NC(N)=O)C(=O)NCCc1ccc(Cl)cc1Cl	-3	-4	1	/	/	42
O=C(N[C@@H](Cc1ccc(O)cc1)C(=O)O)C(c1ccccc1)c1ccccc1	4	-5	/	-1	0	0
CC(C)C#Cc1cnc2c(c1)C(=O)N([C@H](C)CO)C[C@H](C)[C@H](CN(C)C(=O)c1cccc(F)c1)O2	4	-1	-2	0	0	1
COc1cccc(NC(=O)Cn2c(CCC(=O)O)ccc2-c2ccc(Cl)cc2)c1	-4	-2	-3	19	/	0
C[C@H](CO)N1C[C@H](C)[C@H](CN(C)C(=O)C2CCCCC2)Oc2ncc(C#CC3CCCC3)cc2C1=O	4	3	9	-12	0	0
O=S(=O)(c1ccccc1)N1[C@@H]2CNC[C@H]1C2c1ccc(-c2ccccc2)cc1 (stereo not given in full)	-6	-3	-1	/	-1	/
N#C[C@@H]1[C@H](c2ccc(-c3ccccc3F)cc2)[C@H](CO)N1C(=O)C1CC1	1	-8	-1	0	0	0
COc1ccc(CN(C)C[C@@H]2Oc3ccc(NS(=O)(=O)c4ccc(F)cc4)cc3CC(=O)N([C@@H](C)CO)C[C@@H]2C)cc1	0	4	2	13	0	0
COc1cccc(CNC(=O)c2cc3c(cc2Cl)N2CCCCCC2=NS3(=O)=O)c1	-8	-2	-3	/	100*	0
COC(=O)CNC(=O)COC(=O)/C=C/c1ccc2ccccc2n1	12	-6	2	/	/	43*
CCn1c(C)nc2cc(C(=O)OC)ccc21	7	3	1	/	9	43*
COc1cccc(NC(=O)N[C@@H]2CC[C@@H](CC(=O)N3CCN(C)CC3)O[C@@H]2CO)c1	0	0	0	-3	0	0
c1ccc(SCc2cn(C[C@H]3CC[C@@H]([C@@H]4CC[C@H](Cn5cc(CSc6ccccc6)nn5)O4)O3)nn2)cc1	-26	1	-2	2	0	0
Cc1ccc(NC(=O)COCC(=O)Nc2ccc(C)cc2)cc1	1	-1	0	-12	0	0
Cc1nnc(N(C)C(=O)c2cccnc2)s1	/	1	/	87*	/	/
CC1CCCC(NCC(O)COC(c2ccc(F)cc2)c2ccc(F)cc2)C1C (stereo not given)	-53*	-5	-3	-8	2	0
COCC(=O)N1C[C@H](C)[C@@H](OC)CN(C)C(=O)c2ccc(NC(=O)Nc3ccccc3)cc2OC[C@@H]1C	0	-2	2	/	0	0
O=C(Nc1ccc(O)cc1C(=O)O)c1ccc(NC(=O)c2ccco2)cc1	-1	6	5	-2	/	2.1*
Cc1ccc(-n2ncc3c(=O)[nH]c(SC(C)C)nc32)cc1	9	-6	3	-6	128*	0
Cc1nc(N)nc(N)c1CCCc1ccc(Cl)c(Cl)c1	-33	-9	15*	/	0	0
Cc1ccc(NC(=O)Nc2ccc3c(c2)N(C)C(=O)CS3)cc1C	-13*	0	/	-4	/	1
N#CC1=C(SCC(=O)Nc2nccs2)NC(=O)CC1c1ccccc1 (stereo not given)	-28*	/	0	1	/	0
CC(=O)n1cc(N(C(=O)CCl)c2ccc([N+](=O)[O-])cc2)c2ccccc21	-36*	-4	-3	/	/	0
